Data taken from ChEMBL document CHEMBL3853270, “Influence of Birch Bark Triterpenes on Keratinocytes and Fibroblasts from Diabetic and Nondiabetic Donors” (2016).
The source made the active and inactive calls.

Columns and labels:
[1] = tested on: Fibroblast; assay: Induction of shape change of actin cytoskeleton in human non-diabetic primary fibroblasts at 10 nM after 2 hrs by rhodamine phalloidin-staining based fluorescence microscopic analysis; format: functional
[2] = tested on: Fibroblast; assay: Induction of shape change of actin cytoskeleton in human diabetic primary fibroblasts at 10 nM after 2 hrs by rhodamine phalloidin-staining based fluorescence microscopic analysis; format: functional
[3] = target: Ras-related C3 botulinum toxin substrate 1 (Homo sapiens) (UniProt P63000); assay: Activation of Rac1 in human diabetic primary keratinocytes at 10 nM after 20 mins by immunoblot method
Procedure, shortened: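 Primary keratinocytes from a diabetic adult donor (NHK-d), exposed 20 min. Lysed in glycerol/Tris pH 7.4/NaCl/NP-40/MgCl2/PMSF buffer and cleared at 4 °C. Supernatant incubated 1 h at 4 °C with glutathione-sepharose beads carrying GST-PAK to pull down active GTP-bound Rac1. Blotted on a 13% gel, probed with anti-Rac1 (1:2.000) and detected by ECL; total Rac1 also measured. CNF1 (2 nM) positive control, n = 3.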

[4] = target: Transforming protein RhoA (Homo sapiens) (UniProt P61586); assay: Activation of RhoA in human diabetic primary keratinocytes at 10 nM after 3 hrs by immunoblot method
Procedure, shortened: (§1)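 Keratinocytes from a diabetic adult donor; incubation 3 h for RhoA, 20 min for Cdc42 and Rac1. Lysates made in glycerol/Tris pH 7.4/NaCl/NP-40/MgCl2/PMSF buffer, spun at 4 °C. Active GTP-bound form pulled down on glutathione-sepharose with GST-Rhotekin (RhoA) or GST-PAK (Cdc42, Rac1) for 1 h at 4 °C. Total and pulled-down protein read by immunoblot with ECL; n = 3.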

[5] = tested on: Fibroblast; assay: Effect on actin cytoskeleton in human non-diabetic primary fibroblasts assessed as formation of thin elongated cellular body at 10 nM after 2 hrs by rhodamine phalloidin-staining based fluorescence microscopic analysis; format: functional
Procedure, shortened: (§2)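 Subconfluent cells on glass coverslips, collagen type I coated for fibroblasts; keratinocytes starved 2 days before stimulation. Exposure 2 h, then rhodamine-phalloidin staining (1:25 in PBS) and fluorescence microscopy. Controls were DMSO as solvent and PDGF (fibroblasts) or CNF1 (keratinocytes). Where used, p38-MAPK inhibitor LN 950 (100 nM) was added 30 min beforehand.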

[6] = tested on: Keratinocyte; assay: Effect on actin cytoskeleton in human diabetic primary keratinocytes assessed as formation of cellular protrusions at 10 nM after 2 hrs by rhodamine phalloidin-staining based fluorescence microscopic analysis; format: functional; procedure, shortened: as §2
[7] = tested on: Fibroblast; assay: Effect on actin cytoskeleton in human non-diabetic primary fibroblasts assessed as formation of thin elongated cellular body at 10 nM after 2 hrs in presence of p-38 MAPK inhibitor LN 950 by rhodamine phalloidin-staining based fluorescence microscopic analysis; format: functional; procedure, shortened: as §2
[8] = tested on: Fibroblast; assay: Effect on actin cytoskeleton in human diabetic primary fibroblasts assessed as formation of thin elongated cellular body at 10 nM after 2 hrs by rhodamine phalloidin-staining based fluorescence microscopic analysis; format: functional; procedure, shortened: as §2
[9] = target: Cell division control protein 42 homolog (Homo sapiens) (UniProt P60953); assay: Activation of Cdc42 in human diabetic primary keratinocytes at 10 nM after 20 mins by immunoblot method; procedure, shortened: as §1

Measured: Activity

Sequence of Transforming protein RhoA (Homo sapiens) (P61586 whole entry): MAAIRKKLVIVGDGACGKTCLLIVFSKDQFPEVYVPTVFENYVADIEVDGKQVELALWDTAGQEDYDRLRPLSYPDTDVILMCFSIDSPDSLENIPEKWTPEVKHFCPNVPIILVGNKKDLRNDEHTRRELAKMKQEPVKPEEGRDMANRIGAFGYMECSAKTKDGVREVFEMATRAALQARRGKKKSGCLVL
Sequence of Cell division control protein 42 homolog (Homo sapiens) (P60953 whole entry, looked up): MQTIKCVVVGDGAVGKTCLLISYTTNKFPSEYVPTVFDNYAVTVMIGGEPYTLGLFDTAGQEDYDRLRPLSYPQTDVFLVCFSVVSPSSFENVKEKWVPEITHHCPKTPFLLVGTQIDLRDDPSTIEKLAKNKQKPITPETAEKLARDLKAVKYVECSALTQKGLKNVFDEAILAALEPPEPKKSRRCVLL

C=C(C)[C@@H]1CC[C@]2(C(=O)O)CC[C@]3(C)[C@H](CC[C@@H]4[C@@]5(C)CC[C@H](O)C(C)(C)[C@@H]5CC[C@]43C)[C@@H]12
active: [1] | [2]

C=C(C)[C@@H]1CC[C@]2(C)CC[C@]3(C)[C@H](CC[C@@H]4[C@@]5(C)CC[C@H](O)C(C)(C)[C@@H]5CC[C@]43C)[C@@H]12
not listed: [1] | [2]
active: all other assays above
